Measurements reported in ChEMBL document CHEMBL4406884, “An anthrone-based Kv7.2/7.3 channel blocker with improved properties for the investigation of psychiatric and neurodegenerative disorders” (Bioorg Med Chem Lett, 2019).
≈ marks a conversion by molar mass, not a printed value.

Tests used:
CYP3A4 [1] = target: T1, CYP3A4 (Homo sapiens, UniProt P08684); assay: Inhibition of CYP3A4 (unknown origin) at 50 uM using DBOMF as substrate measured for each min for 6 mins by fluorescence based assay relative to control; type: ADME; settings: probe DBOMF
[2] = target: Potassium voltage-gated channel subfamily KQT member 2 (Homo sapiens, UniProt O43526); assay: Inhibition of Kv7.2 in human HEK293 cells incubated for 1 hr by thallium flux assay; type: cell-based
In short: (§1)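 HEK-293 cells stably expressing KCNQ2 or hERG were plated overnight, then loaded with Thallos AM dye for 1 h at 22 °C. Compounds (10-point, 3-fold dilutions) were added for 5 min, then Tl₂SO₄/K-gluconate stimulus, read at 1 Hz. F/F0 was vehicle-subtracted and initial slopes fit to a four-parameter logistic. Triplicate wells; mean of three independent experiments.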

[3] = target: Voltage-gated potassium channel, KQT; KCNQ2(Kv7.2)/KCNQ3(Kv7.3) (Homo sapiens) (UniProt O43526+O43525); assay: Inhibition of Kv7.2/7.3 in human tsA201 cells assessed as effect on channel currents at -60 mV holding potential at 1.5 uM by whole cell patch clamp assay relative to control; type: cell-based
[4] = target: Voltage-gated inwardly rectifying potassium channel KCNH2 (Homo sapiens, UniProt Q12809); assay: Inhibition of ERG in human HEK293 cells incubated for 1 hr by thallium flux assay; type: cell-based; in short: as §1
[5] = Kinetic solubility in […] % DMSO/water at 3.2 uM to 100 uM incubated for 18 hrs by spectrometry; type: physicochemical; settings: for solubility kinetic at 18 h: […] DMSO/water, read-out: Kinetic_solubility
[6] = Stability in 1:1 MeCN:0.2N aq. HCl assessed as percent remaining at 0.3 mM and 60 degC incubated for 24 hrs by LC/MS analysis; type: physicochemical; settings: for remaining at 24 h, 300 µM: 1:1 MeCN:0.2N aq; call rule not given here. HCl, read-out: Stability
In short: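 Compound in 1:1 CH3CN/0.2 N aqueous HCl with furan-2-carboxylic acid (1 eq) as internal standard, heated at 60 °C. Analysed by LC-MS at set time points. Degradation from UV peak area at 254 nm relative to the internal standard.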

HEK293 = assay: Cytotoxicity against human HEK293 cells assessed as reduction in cell viability incubated for 18 hrs by celltiter-glo assay; settings: hek293, 18 h
[7] = target: Adrenergic receptor alpha-1 (Homo sapiens) (UniProt P35348+P25100+P35368); assay: Binding affinity to alpha1 adrenergic receptor (unknown origin) at 10 uM relative to control; type: protein assay
CYP3A4 [8] = target: T1, CYP3A4; assay: Inhibition of CYP3A4 (unknown origin) at 10 uM using DBOMF as substrate measured for each min for 6 mins by fluorescence based assay relative to control; type: ADME; settings: probe DBOMF
In short: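 Vivid CYP3A4 Green assay in PBS pH 7.2 with NADP+ regeneration system. Final levels: 5 nM CYP3A4, 2 μM DBOMF substrate, 100 μM NADP+, 10 μM compound. Fluorescence (ex 490/em 520 nm) read every minute for 6 min, four wells per compound.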

[9] = Metabolic stability in human liver microsomes assessed as percent remaining […] incubated for 1 hr by LC/MS analysis; type: ADME, Microsome
In short: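 Compound at 10 μM final (from 1 mM DMSO stock) pre-incubated 5 min at 37 °C with NADPH regenerating system in phosphate buffer pH 7.4. Started with human liver microsomes (0.5 mg/mL protein). After 1 h, triplicate aliquots quenched in cold acetonitrile with internal standard. Percent remaining by LC-MS/MS peak-area ratio to internal standard.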

HepG2 = assay: Cytotoxicity against human HepG2 cells assessed as reduction in cell viability incubated for 18 hrs by celltiter-glo assay; settings: hepg2, 18 h
D(3) dopamine receptor [10] = target: T2, D(3) dopamine receptor (Homo sapiens, UniProt P35462); assay: Inhibition of D3 receptor (unknown origin)
D(3) dopamine receptor [11] = target: T2, D(3) dopamine receptor; assay: Binding affinity to D3 receptor (unknown origin) at 10 uM relative to control
[12] = target: T3, Alpha-1A adrenergic receptor (Homo sapiens) (UniProt P35348); assay: Binding affinity to alpha1A adrenergic receptor (unknown origin) at 10 uM relative to control
T3 sequence (whole entry): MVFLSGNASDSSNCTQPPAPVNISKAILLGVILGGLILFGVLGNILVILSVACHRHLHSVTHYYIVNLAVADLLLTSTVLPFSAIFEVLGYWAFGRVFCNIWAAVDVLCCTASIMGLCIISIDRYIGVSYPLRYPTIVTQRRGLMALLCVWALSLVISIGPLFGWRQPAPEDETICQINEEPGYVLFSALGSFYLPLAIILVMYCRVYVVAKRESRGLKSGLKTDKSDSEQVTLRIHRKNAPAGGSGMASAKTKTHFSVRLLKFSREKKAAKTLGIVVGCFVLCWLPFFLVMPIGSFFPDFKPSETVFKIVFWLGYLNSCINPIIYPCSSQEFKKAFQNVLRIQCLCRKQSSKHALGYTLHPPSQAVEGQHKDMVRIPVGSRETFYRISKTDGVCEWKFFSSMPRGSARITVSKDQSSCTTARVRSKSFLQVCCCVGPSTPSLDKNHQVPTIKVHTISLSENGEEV

[13] = target: T4, Alpha-1A adrenergic receptor (Homo sapiens, UniProt P35348); assay: Inhibition of alpha1A adrenergic receptor (unknown origin)
T4 sequence (P35348 whole entry): T3 sequence (whole entry)

T1 sequence (P08684 whole entry): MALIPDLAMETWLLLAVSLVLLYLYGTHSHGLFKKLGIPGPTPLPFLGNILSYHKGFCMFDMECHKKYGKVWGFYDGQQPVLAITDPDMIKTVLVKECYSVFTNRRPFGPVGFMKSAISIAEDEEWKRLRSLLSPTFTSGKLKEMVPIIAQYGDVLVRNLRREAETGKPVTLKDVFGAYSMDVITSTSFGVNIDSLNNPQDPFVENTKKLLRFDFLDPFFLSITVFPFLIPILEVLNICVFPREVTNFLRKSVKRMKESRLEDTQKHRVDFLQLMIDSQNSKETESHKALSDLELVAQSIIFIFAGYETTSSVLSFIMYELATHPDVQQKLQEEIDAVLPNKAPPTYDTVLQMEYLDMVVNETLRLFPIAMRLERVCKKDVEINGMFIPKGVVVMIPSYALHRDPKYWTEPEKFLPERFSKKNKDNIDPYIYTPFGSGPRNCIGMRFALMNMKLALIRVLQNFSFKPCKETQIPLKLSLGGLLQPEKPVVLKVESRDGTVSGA
Sequence of Potassium voltage-gated channel subfamily KQT member 2 (O43526 whole entry): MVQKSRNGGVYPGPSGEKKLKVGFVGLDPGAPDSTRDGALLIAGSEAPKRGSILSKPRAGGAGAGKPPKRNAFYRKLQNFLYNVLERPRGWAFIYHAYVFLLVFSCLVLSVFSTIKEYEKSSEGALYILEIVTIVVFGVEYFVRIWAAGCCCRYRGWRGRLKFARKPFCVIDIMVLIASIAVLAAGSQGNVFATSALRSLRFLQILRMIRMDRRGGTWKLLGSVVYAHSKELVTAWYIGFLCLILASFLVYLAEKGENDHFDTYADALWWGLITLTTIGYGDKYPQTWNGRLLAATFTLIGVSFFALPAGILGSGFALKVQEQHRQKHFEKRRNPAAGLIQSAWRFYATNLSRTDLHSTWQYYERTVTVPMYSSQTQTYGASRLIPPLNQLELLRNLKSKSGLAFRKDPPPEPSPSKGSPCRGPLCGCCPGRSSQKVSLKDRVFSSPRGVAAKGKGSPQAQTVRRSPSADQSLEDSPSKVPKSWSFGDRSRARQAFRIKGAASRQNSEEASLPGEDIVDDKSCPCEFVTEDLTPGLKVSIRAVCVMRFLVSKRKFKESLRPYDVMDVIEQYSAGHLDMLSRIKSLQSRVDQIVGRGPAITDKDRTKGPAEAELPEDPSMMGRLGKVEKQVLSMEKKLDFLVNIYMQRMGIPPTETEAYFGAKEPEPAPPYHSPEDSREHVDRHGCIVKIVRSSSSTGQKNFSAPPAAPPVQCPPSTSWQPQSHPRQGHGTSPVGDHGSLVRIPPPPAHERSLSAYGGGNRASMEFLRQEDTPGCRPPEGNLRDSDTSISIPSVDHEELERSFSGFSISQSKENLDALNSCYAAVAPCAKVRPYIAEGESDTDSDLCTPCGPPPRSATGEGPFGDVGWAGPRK
Sequence of Voltage-gated inwardly rectifying potassium channel KCNH2 (Q12809 whole entry): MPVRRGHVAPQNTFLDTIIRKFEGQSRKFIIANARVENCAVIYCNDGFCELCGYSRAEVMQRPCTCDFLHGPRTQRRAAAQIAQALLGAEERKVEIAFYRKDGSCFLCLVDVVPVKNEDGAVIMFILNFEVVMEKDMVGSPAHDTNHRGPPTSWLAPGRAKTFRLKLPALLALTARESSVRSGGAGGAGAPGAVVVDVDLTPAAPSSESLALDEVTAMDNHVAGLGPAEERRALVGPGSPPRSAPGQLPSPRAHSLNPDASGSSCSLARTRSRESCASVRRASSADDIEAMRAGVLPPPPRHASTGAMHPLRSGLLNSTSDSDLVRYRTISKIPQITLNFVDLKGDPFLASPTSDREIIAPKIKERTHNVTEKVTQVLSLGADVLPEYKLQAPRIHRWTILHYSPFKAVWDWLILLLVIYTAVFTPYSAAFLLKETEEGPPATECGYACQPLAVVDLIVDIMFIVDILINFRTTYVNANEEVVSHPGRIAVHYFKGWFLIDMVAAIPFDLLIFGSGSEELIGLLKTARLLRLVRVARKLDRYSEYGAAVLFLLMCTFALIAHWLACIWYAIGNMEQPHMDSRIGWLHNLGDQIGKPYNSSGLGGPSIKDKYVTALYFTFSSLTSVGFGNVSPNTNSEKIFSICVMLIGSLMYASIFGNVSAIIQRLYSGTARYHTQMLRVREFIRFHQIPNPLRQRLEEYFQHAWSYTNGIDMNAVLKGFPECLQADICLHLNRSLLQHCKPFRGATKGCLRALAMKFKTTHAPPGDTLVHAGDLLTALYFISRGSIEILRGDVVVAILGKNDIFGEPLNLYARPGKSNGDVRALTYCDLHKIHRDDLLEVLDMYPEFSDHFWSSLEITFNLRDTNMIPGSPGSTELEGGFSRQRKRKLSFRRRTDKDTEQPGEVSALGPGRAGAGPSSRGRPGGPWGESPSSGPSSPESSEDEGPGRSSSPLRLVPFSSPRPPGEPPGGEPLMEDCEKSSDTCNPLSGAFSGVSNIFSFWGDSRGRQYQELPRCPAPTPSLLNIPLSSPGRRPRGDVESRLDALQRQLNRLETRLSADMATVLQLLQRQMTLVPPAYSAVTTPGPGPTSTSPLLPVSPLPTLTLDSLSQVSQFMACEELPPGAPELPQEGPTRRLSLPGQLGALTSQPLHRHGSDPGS
T2 sequence (P35462 whole entry): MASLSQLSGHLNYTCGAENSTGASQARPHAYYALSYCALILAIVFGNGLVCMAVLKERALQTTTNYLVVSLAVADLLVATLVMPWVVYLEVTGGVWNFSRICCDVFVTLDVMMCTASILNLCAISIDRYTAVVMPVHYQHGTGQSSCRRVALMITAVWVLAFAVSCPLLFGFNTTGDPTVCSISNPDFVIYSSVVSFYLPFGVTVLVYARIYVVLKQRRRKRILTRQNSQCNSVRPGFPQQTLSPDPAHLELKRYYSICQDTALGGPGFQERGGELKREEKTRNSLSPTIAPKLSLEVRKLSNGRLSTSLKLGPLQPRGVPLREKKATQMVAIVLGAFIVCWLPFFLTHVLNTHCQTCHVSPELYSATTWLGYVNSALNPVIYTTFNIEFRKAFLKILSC
Sequence of Adrenergic receptor alpha-1 (Homo sapiens) (P25100 whole entry, looked up, one chain of several): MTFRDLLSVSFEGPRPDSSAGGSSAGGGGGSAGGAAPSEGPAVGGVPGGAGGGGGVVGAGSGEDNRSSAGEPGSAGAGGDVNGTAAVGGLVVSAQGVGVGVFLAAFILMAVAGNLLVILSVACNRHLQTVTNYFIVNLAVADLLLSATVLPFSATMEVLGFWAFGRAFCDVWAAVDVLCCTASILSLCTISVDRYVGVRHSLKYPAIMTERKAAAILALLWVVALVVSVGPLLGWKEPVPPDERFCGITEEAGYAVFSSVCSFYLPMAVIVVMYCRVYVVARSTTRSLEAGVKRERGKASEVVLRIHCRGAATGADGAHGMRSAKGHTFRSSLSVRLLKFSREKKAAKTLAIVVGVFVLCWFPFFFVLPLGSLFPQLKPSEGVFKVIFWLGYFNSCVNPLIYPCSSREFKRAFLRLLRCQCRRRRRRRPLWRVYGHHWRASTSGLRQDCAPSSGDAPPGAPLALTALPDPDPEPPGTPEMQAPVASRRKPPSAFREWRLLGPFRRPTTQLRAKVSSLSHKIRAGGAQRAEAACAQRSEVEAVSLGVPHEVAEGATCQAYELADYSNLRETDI
Sequence of Adrenergic receptor alpha-1 (Homo sapiens) (P35368 whole entry, looked up, one chain of several): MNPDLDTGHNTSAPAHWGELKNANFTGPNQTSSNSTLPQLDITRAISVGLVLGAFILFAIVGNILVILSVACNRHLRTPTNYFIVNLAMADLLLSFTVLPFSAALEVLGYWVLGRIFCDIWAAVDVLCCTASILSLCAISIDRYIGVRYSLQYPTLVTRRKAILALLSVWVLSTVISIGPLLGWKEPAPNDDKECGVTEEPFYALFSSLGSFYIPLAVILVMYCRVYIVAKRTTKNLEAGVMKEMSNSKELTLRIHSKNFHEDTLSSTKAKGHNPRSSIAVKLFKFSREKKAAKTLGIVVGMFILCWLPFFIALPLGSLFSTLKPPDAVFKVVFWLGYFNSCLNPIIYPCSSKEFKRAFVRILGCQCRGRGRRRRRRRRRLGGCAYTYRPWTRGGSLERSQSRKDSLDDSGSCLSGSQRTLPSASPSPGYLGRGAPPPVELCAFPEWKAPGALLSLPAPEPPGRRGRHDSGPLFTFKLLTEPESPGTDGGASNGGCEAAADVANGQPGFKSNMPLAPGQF

Work on `O=C1c2ccccc2C(Cc2ccnc(C(F)(F)F)c2)(Cc2ccnc(C(F)(F)F)c2)c2ccccc21` yielded an inhibition at 0.1 h, 50 µM (CYP3A4 [1]) of 95%, an IC50 [2] of 5.6 µM and an inhibition [3] of 6%. The IC50 [4] was “Not Active”.

`O=C1c2ccccc2C(Cc2ccncc2)(Cc2ccncc2)c2ccccc21` showed a solubility kinetic at 18 h [5] of 27 µM (≈ 10.2 µg/mL), an IC50 [2] of 0.055 µM and an inhibition [3] of 81%.

Molecule `O=C1c2ccccc2C(Cc2ccnnc2)(Cc2ccnnc2)c2ccccc21` has an inhibition at 0.1 h, 50 µM (CYP3A4 [1]) of 28%, an IC50 [2] of 10 µM and an inhibition [3] of 12%. The IC50 [4] was “Not Active”.

In the case of `Cc1cc(CC2(Cc3ccnc(C)c3)c3ccccc3C(=O)c3ccccc32)ccn1`, the inhibition at 0.1 h, 50 µM (CYP3A4 [1]) is reported as 92%, the IC50 [2] is reported as 0.54 µM and the inhibition [3] is reported as 33%. For the same molecule, the IC50 [4] was “Not Active”.

`O=C1c2ccccc2C(Cc2ccnnc2)(Cc2c(F)cncc2F)c2ccccc21` gave a remaining at 24 h, 300 µM [6] of over 99%, a Kinetic_solubility ([5]; buffer, 18 h, 3.2 µM) of 27 µM and a CC50 (HEK293) of over 150 µM. It also gave an Activity [7] of over 30%, an inhibition at 0.1 h, 10 µM (CYP3A4 [8]) of 90% and a Stability [9] of 84%. For the same molecule, the CC50 (HepG2) was over 150 µM, the Ki (D(3) dopamine receptor [10]) was over 10 µM and the Activity (D(3) dopamine receptor [11]) was over 30%. The IC50 [2] was 0.16 µM and the inhibition [3] was 73%.

`O=C1c2ccccc2C(Cc2c(F)cncc2F)(Cc2c(F)cncc2F)c2ccccc21` gave a remaining at 24 h, 300 µM [6] of over 99%, an inhibition at 0.1 h, 50 µM (CYP3A4 [1]) of 97% and an IC50 [2] of 0.2 µM. The inhibition [3] was 65%.

With `O=C1c2ccccc2C(Cc2ccnc(F)c2)(Cc2ccnc(F)c2)c2ccccc21` the Stability ([6]; buffer, 24 h, 300 µM) was 83%, the solubility kinetic at 18 h [5] was 27 µM (≈ 11.1 µg/mL) and the CC50 (HEK293) was 77 µM. The inhibition at 0.1 h, 50 µM (CYP3A4 [1]) was 82%, the Activity [12] was over 30% and the Activity [7] was over 30%. The inhibition at 0.1 h, 10 µM (CYP3A4 [8]) was 79%, the Stability [9] was 97% and the CC50 (HepG2) was 132 µM. The IC50 [2] was 0.048 µM, the inhibition [3] was 31% and the Ki [13] was 1.1 to 3.1 µM.
